This passage reports cytotoxicity results from ChEMBL document CHEMBL4513216, “Probing the Open Global Health Chemical Diversity Library for Multistage-Active Starting Points for Next-Generation Antimalarials” (ACS Infect Dis, 2020).

This data set is described as follows: Toxicity liver stage against HepG2, at 10uM. In kind it is cell-based. On the set-up: test concentration 10 uM, cell line HepG2-A16-CD81EGFP. The note with it: human, HepG2-A16-CD81EGFP cells; read-out: INHIBITION
A digest of the protocol: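 Uninfected HepG2-A16-CD81EGFP cells, 3 × 10^3 per well, 1536-well, plated on prespotted compound at 10 μM final, parasite-free screening media added to match infected plates; puromycin 10 μM positive, DMSO 0.5% negative; run in parallel with 48 h PbLuc assay at 37 °C, 5% CO2; viability by CellTiter-Glo luminescence, normalized to controls.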
As for `Cc1nc(CN(CCc2ccccc2)C2CCN(C)CC2)no1`, the cytotoxicity at 10 µM was -4%.

Regarding `C[S+]([O-])c1nncn1CC(=O)c1ccc2c(c1)CCC2` (configuration not stated), the cytotoxicity at 10 µM is -1.88%. For the molecule `CCOc1ccccc1CNC(=O)c1cnn(CC)c1C(F)(F)F`, the cytotoxicity at 10 µM turned out to be 3.67%.

In the case of `COC(=O)C(C)(C)NC(=O)c1cnc(C(C)(C)C)s1`, the cytotoxicity at 10 µM was determined as 3.87%. To `Cc1cccnc1NCCNC(=O)c1cnc(-c2cccs2)nc1O` belongs 4.62%. For the molecule `Cc1cc(NC(=O)c2ccc(N3CCOCC3)c(F)c2)[nH]n1`, the cytotoxicity at 10 µM is -33.9%. To `O=C1NCCCc2[nH]c(Cc3cccc(Cl)c3)nc21` belongs 13%; to `CN(C)CCN1CCC2(CCCN(Cc3cccn3C)C2)C1=O` (configuration not stated), -114%. On to `O=C(NCc1ccc(-n2cncn2)nc1)N(CC1CCOC1)C1CC1` (configuration not stated), for which the cytotoxicity at 10 µM worked out at 1.74%.

Take `O=C(c1c[nH]nn1)N1CCN(C(c2ccccc2)C(F)(F)F)CC1` (configuration not stated): the cytotoxicity at 10 µM is 8.92%.

For the molecule `O=C(NCC1OCCc2cn(CC3CCOCC3)nc21)c1ccncc1` (configuration not stated), the cytotoxicity at 10 µM was -78%. To `CNC(=O)CN1CCC(NC(=O)Cn2cc(C)c3ccccc32)CC1` belongs -4.65%; to `CC(=O)c1cnc(NCCN2CCCC2)nc1C`, -3.73%.

As to `CC(=O)Nc1cccc(OCCNC(=O)N(C)Cc2ccncc2)c1`, the cytotoxicity at 10 µM is 4.77%. For `CCCn1ncc(C(=O)NC2CCN(CC3CCCO3)CC2)c1C` (configuration not stated), the cytotoxicity at 10 µM was -2.43%. With `CCOc1cc(F)ccc1NC(=O)NCC(c1cnn(C)c1)N(C)C` (configuration not stated), the cytotoxicity at 10 µM was 5.09%. Take `COc1cc(F)c(S(=O)(=O)Nc2cnc(O)cc2C)cc1OC`: the cytotoxicity at 10 µM came out at 5.66%.

In the case of `CCCC1(CO)CCCN(Cc2ncccn2)C1` (configuration not stated), the cytotoxicity at 10 µM was -1.89%. Consider `N#Cc1ccc(S(=O)(=O)NCCn2ccnc2)cc1Cl`, for which the cytotoxicity at 10 µM stood at 22.5%. To `CN(CC1CCOC1)S(=O)(=O)c1cccc(C(=O)N2CCOCC2)c1` (configuration not stated) belongs -13.3%. As for `CN1CC(=O)N(c2ccccc2)CC12CCN(C(=O)c1cnccn1)C2` (configuration not stated), the cytotoxicity at 10 µM was found to be 9.91%.

`COc1cc(C(=O)N2CCO[C@H]3[C@H](OCC4CC4)CC[C@@H]32)ccc1F`: the cytotoxicity at 10 µM worked out at 9.32%. To `Cc1ccc(CN2CCc3ncnc(-c4ccoc4)c3CC2)o1` belongs 0.968%; to `COc1ccccc1OC1CCN(C(=O)C2CCCN(C)C2)CC1` (configuration not stated), -53.5%; to `Cn1cc(C2(C)CN(C(=O)Nc3ccccc3F)CCO2)cn1` (configuration not stated), -5.23%. For `Cc1noc(C(C)N2CCN(CCOCC(F)(F)F)CC2)n1` (configuration not stated) the value was -1.4%. For `CN(C)S(=O)(=O)NCCn1nc(-c2ccccc2)n(C)c1=O` the value was -2.17%. Turning to `CC(=O)N1[C@H](Cn2cncn2)C[C@@H]2CN(C(=O)c3ccoc3)CC[C@@H]21`, the cytotoxicity at 10 µM was -3.42%. For `COc1ccccc1Oc1ncccc1CNC(=O)[C@@H](C)NC(C)=O` the value was -2.61%; for `CN(C)CCn1c([C@H]2CCCO2)cc2cccnc21`, 17.1%. `CC(c1cccnc1)N(C)C(=O)NCCOc1ccc(C#N)cc1` (configuration not stated): the cytotoxicity at 10 µM is -6.17%. For `CC(C)CN1CCC(C(=O)NCCNC(=O)c2ccccc2)CC1` the value was 1.22%; for `NC(=O)C1=NN2C(=NS(=O)(=O)c3ccccc32)N1`, 7.58%; for `c1ccc(CCNC2CCc3ncnn3C2)nc1` (configuration not stated), -4.03%. For the molecule `Cc1ccc(C(=O)N(C)C)cc1NC(=O)COCC1CC1`, the cytotoxicity at 10 µM turned out to be 2.95%. To `CCN1CCCC(CNC(=O)C2(c3cc(C)cc(C)c3)CCC2)C1` (configuration not stated) belongs -10.7%; to `O=S(=O)(Cc1ccccc1)NCC1CCCN(Cc2cccs2)C1` (configuration not stated), 3.3%; to `O=C(O)C(c1ccc2[nH]ccc2c1)N1CCN(c2cnccn2)CC1` (configuration not stated), 2.56%. To `CC(=O)NCCNC(=O)c1cc(C)ccc1SC1CCCC1` belongs -41.5%; to `CNC(=O)c1nc2c(s1)CCN(C(=O)c1cccnc1)CC2`, 6%. On to `CC(C)CC(=O)N1CC[C@@H]2CN(Cc3cccnc3)S(=O)(=O)[C@@H]2CC1`, for which the cytotoxicity at 10 µM is -103%. Consider `CC(C)N1CCC(C(=O)N[C@H](C(=O)O)c2cccc(F)c2F)CC1`, for which the cytotoxicity at 10 µM turned out to be 2.59%. Take `COc1ccc(CN2CCn3cccc3C2C)cc1F` (configuration not stated): the cytotoxicity at 10 µM was -2.63%. Turning to `Cc1cc(C)n(CC2CCCN2C(=O)c2ccc(N(C)C)nn2)n1` (configuration not stated), the cytotoxicity at 10 µM is 1.53%. For `O=C(c1cnccn1)N1C[C@@H]2C[C@@H](c3nc(C4CC4)cs3)O[C@@H]2C1` the value was -118%; for `Cc1cnn(CC2CCCCN2Cc2c(C)noc2C)c1` (configuration not stated), -11.2%. For `Cn1cc(Nc2cccc(C(=O)N(CC(N)=O)C3CCCC3)c2)cn1` the value was -1.78%. To `O=C(Nc1ccc(CCN2CCOCC2)cc1)C1CCCC1` belongs -16%; to `CC(C)Oc1ncnc2c1CCN(Cc1ccoc1)CC2`, 2.56%. Turning to `CCCC(=O)NCCc1cc(N2CCN(C(C)=O)CC2)nc(C2CC2)n1`, the cytotoxicity at 10 µM was -28.2%. For `CC1COCCN1C(=O)Nc1cnc2c(cnn2C(C)C)c1` (configuration not stated) the value was -2.21%; for `CC(C)(C#N)CCCS(=O)(=O)c1nccn1-c1cccc(F)c1`, -1.12%; for `O=C(c1ccco1)N1CCC2(CC1)C(=O)Nc1ccccc12`, -144%. Turning to `Cn1cccc1C(O)CNC(=O)c1ccc(C(F)(F)F)cc1` (configuration not stated), the cytotoxicity at 10 µM worked out at 2.9%. To `Cc1cc(-c2cnn(CCNC(=O)c3snnc3C)c2C2CC2)on1` belongs -7.16%; to `CCn1ccnc1CN1CCN(CCC(=O)NC(C)(C)C)CC1C` (configuration not stated), -15.8%.

Take `c1ccc([C@@H]2CN(Cc3cccnc3)C[C@H]2c2cc[nH]n2)cc1`: the cytotoxicity at 10 µM is -4.24%. For `COC(=O)c1sccc1S(=O)(=O)N1CCC(Oc2cccnn2)CC1` the value was -4.82%; for `O=C(Nc1cccnc1)[C@@H]1C[C@H]2OCC[C@H]2N(Cc2nccs2)C1`, 5.02%; for `CC(=O)Nc1nc2c(s1)C(C)(C)Nc1ccccc1S2`, -7.08%. On to `CN(Cc1ccc(F)cc1)CC1(O)CCN(C(=O)c2ccncc2)C1` (configuration not stated), for which the cytotoxicity at 10 µM was -2.25%. To `Cc1cnn(CC2CCCN2CC(=O)Nc2cc(C(C)C)no2)c1` (configuration not stated) belongs 4.23%.

Take `COc1c(C(=O)NCc2cccnc2)nnn1Cc1ccc(C)cc1`: the cytotoxicity at 10 µM worked out at 11.8%. For `CC(C)NC(=O)c1nc2c(s1)CCCN2Cc1ccccc1` the value was 18.3%; for `FC(F)(F)c1ccnc(N2CCCCCC2)c1`, 3.02%; for `CCc1[nH]c2c(CNc3nc(C)cc(NC)n3)cc(C)cc2c1C`, -22.4%. For `CCCc1nc2c(c(C)c(C)n2Cc2ccncc2)c(N)c1CC`, the cytotoxicity at 10 µM was 14.3%.

As for `O=C([C@H]1C[C@H]2[C@H](CCN2Cc2cccs2)O1)N1CCOCC1`, the cytotoxicity at 10 µM is 0.582%. As to `CC(C)c1noc(-c2ccc(NCCCC3CCOC3)nc2)n1` (configuration not stated), the cytotoxicity at 10 µM is -7.37%.

For the molecule `CCCc1noc(CCC(=O)N2CCN(C)CC2c2ccccc2)n1` (configuration not stated), the cytotoxicity at 10 µM is -7.47%. To `CC(C(=O)N1CCCCCC1)N1CCN(Cc2nccn2C)CC1` (configuration not stated) belongs -5.28%; to `COc1cc(N2CCCn3cnc(COCCO)c3C2)ncn1`, -3.61%; to `Cc1cnc(CN2CCCC(c3cc(C(F)(F)F)[nH]n3)C2)cn1` (configuration not stated), -0.168%. For `O=C(CN1CCN(c2ccnc3c(F)ccc(F)c23)CC1)N1CCCC1` the value was 17.4%; for `CCCC1CCCN(C(=O)CNC(=O)c2ccoc2C)CC1` (configuration not stated), 4%; for `CC(C)(C)CCCC(=O)NS(=O)(=O)CC1CC1`, -6.19%. For `O=C1COC2(CCN(c3ncccn3)CC2)CN1Cc1ccccn1` the value was 2.4%; for `Cc1nc(-c2nnc[nH]2)sc1C(=O)N1CCCC1CC(C)(C)C` (configuration not stated), 12.1%.

`COCC(O)CN(C)c1ccnc2cc(Br)ccc12` (configuration not stated): the cytotoxicity at 10 µM turned out to be 5.02%. To `COc1cc(OC)c2nc(NCCN3CCNC3=O)cc(C)c2c1` belongs -3.4%; to `CN1CCC2(CC1)CN(C)C(=O)C[C@@H]2C(F)(F)F`, -144%; to `CCC(O)CN(CC(=O)Nc1cc(C)no1)c1ccccc1` (configuration not stated), -2.59%. For `Cn1cc(C(=O)N2CCCC(c3cnccn3)C2)cn1` (configuration not stated) the value was -10.5%; for `CCN1CCN(C2CCN(Cc3noc(C)n3)CC2)C1=O`, -8.13%; for `N#Cc1cc2n(n1)CCN(C(=O)CCc1c[nH]c3ccccc13)C2`, -9.64%. To `O=C(Nc1ccc(OC(F)F)cc1)N1CCC(c2nnc[nH]2)CC1` belongs 7.25%. As to `CCN(C)S(=O)(=O)NCC(C)(O)c1ccsc1` (configuration not stated), the cytotoxicity at 10 µM was 1.83%. To `N#Cc1cccc(NC2CC(=O)N(CCc3ccc(F)cc3)C2)n1` (configuration not stated) belongs -118%; to `CC(NS(=O)(=O)N(C)C(C)C)C(=O)N(C)C` (configuration not stated), 7.95%; to `O=S(=O)(C1CC1)N1CCC2(CCCN(c3ncccn3)C2)C1` (configuration not stated), -4.02%. Take `CC1c2ncc(Cn3cncn3)n2CCN1C(=O)c1ccccn1` (configuration not stated): the cytotoxicity at 10 µM is -0.785%. Take `CCc1nc(C)c([C@H]2CN(C)C[C@@H]2C(=O)Nc2ccc(OC)nc2)[nH]1`: the cytotoxicity at 10 µM is -3.59%. As for `Cc1cnc(CN(Cc2cccc(O)c2)CC2CC2)cn1`, the cytotoxicity at 10 µM is 16.7%. Turning to `CC(C)(C)c1coc([C@@H]2COCCN2CC2CC2)n1`, the cytotoxicity at 10 µM is -10.1%. For `Cc1cncc(C(=O)N2CCOc3nc(C)ccc32)c1` the value was 5.19%. Take `O=C(NCCN1CCOCC1)c1cnc(Cc2ccc(F)cc2)s1`: the cytotoxicity at 10 µM came out at 16.7%. For `Cc1cc(C2CCCN2C(=O)CN2CC3(CCNCC3)OC2=O)on1` (configuration not stated) the value was 16.4%.
